In ChEMBL document CHEMBL1138530 (Antimicrob Agents Chemother, 2007):
Values after ≈ are worked out from the molar mass of the structure shown.

How the values were obtained:
[1] = system: Human immunodeficiency virus 1; assay: Antiviral activity against HIV1 infected in human assessed as clearance rate of virions at 75 mg, po; assay type: functional
In short: (§1)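 Randomized, double-blind, placebo-controlled trial; HIV-infected adults (CD4 >200 cells/mm3, plasma viral load 5,000–250,000 copies/ml, no antiretrovirals ≥4 weeks), six per cohort, single oral dose. Plasma HIV RNA sampled predose through day 24. Viral-dynamic model (uninfected/infected CD4, virus; Hill-type inhibition of new infection by plasma concentration) fit by maximum likelihood then Bayesian estimation, pharmacokinetic parameters held fixed.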

Homo sapiens [2] = assay: Distributional clearance in HIV1 infected human at 150 mg, po; assay type: ADME, organism-based; conditions: in vivo
In short: (§2)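 Single oral dose to HIV-infected adults, six per cohort; plasma sampled 0–48 h and days 3–24. Heparinized plasma, internal-standard spiked, acetonitrile-precipitated, assayed by reverse-phase LC-MS/MS (MRM 583.3→455.2); ranges 20.0–16,000 ng/ml (75 mg) or 100–60,000 ng/ml (150, 250 mg). Oral two-compartment linear model with absorption lag fit by maximum likelihood then Bayesian estimation.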

[3] = system: Human immunodeficiency virus 1; assay: Antiviral activity against HIV1 infected in human assessed as clearance rate of virions at 150 mg, po; assay type: functional; in short: as §1
Homo sapiens [4] = assay: Tlag in HIV1 infected human at 150 mg, po; assay type: ADME, organism-based; conditions: in vivo; in short: as §2
[5] = system: Human immunodeficiency virus 1; assay: Antiviral activity against HIV1 infected in human assessed as logarithmic reduction in HIV RNA copies at 75 mg, po relative to baseline; assay type: functional
In short: (§3)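 Randomized, double-blind, placebo-controlled single oral dose in HIV-infected adults (CD4 >200 cells/mm3, viral load 5,000–250,000 copies/ml, off therapy ≥4 weeks), six per cohort. Plasma HIV RNA at screening, predose, 6–48 h and days 3–24; maximum observed log10 drop from baseline per patient, averaged by dose, compared by ANOVA.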

[6] = system: Human immunodeficiency virus 1; assay: Antiviral activity against HIV1 assessed as inhibition of release of CA/p24 from CA-SP1/p25 at 37.8 nM by MAGI assay; assay type: functional; conditions: Human immunodeficiency virus 1, MAGI
Homo sapiens [7] = assay: Effect of CD4 cell count in HIV1 infected human at 150 mg, po after 10 days; assay type: functional
In short: (§4)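 CD4 cell count change from baseline 10 days after a single oral dose in HIV-infected adults (baseline CD4 >200 cells/mm3), six per cohort, placebo-controlled double-blind design; tested by dose and over time.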

[8] = system: Human immunodeficiency virus 1; assay: Antiviral activity against HIV1 infected in human assessed as number of new virions produced by infected CD4 cells at 250 mg, po; assay type: functional; in short: as §1
[9] = system: Human immunodeficiency virus 1; assay: Antiviral activity against HIV1 infected in human assessed as number of new virions produced by infected CD4 cell at 75 mg, po; assay type: functional; in short: as §1
[10] = system: Human immunodeficiency virus 1; assay: Antiviral activity against HIV1 infected in human assessed as death rate constant of uninfected CD4 cells at 150 mg, po; assay type: functional
In short: (§5)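 Randomized, double-blind, placebo-controlled trial in HIV-infected adults (CD4 >200 cells/mm3, plasma viral load 5,000–250,000 copies/ml, off antiretrovirals ≥4 weeks), six per cohort, single oral dose. Plasma drug levels measured by LC-MS/MS; HIV RNA sampled to day 24. Parameters from a viral-dynamic model (Hill-type inhibition of new CD4 infection) fit per subject by maximum likelihood then Bayesian estimation; reported as mean (%CV).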

[11] = Half life in HIV1 infected human at 75 mg, po; assay type: ADME, organism-based; conditions: in vivo; in short: as §2
[12] = system: Human immunodeficiency virus 1; assay: Antiviral activity against HIV1 infected in human assessed as rate at which virus infects CD4 cells at 250 mg, po; assay type: functional; in short: as §1
[13] = system: Human immunodeficiency virus 1; assay: Antiviral activity against HIV1 infected in human assessed as death rate constant of infected CD4 cells at 250 mg, po; assay type: functional; in short: as §5
Homo sapiens [14] = assay: Distributional clearance in HIV1 infected human at 250 mg, po; assay type: ADME, organism-based; conditions: in vivo; in short: as §2
[15] = system: Human immunodeficiency virus 1; assay: Antiviral activity against HIV1 infected in human assessed as maximum rate of viral replication measured as logarithmic viral copies at 75 mg, po; assay type: functional; in short: as §1
[16] = Half life in po dosed human; assay type: ADME, organism-based; conditions: in vivo
[17] = system: Human immunodeficiency virus 1; assay: Antiviral activity against HIV1 infected in human assessed as inhibition of viral replication at 75 mg, po; assay type: functional, organism-based; in short: as §1
Homo sapiens [18] = assay: Toxicity in HIV1 infected human assessed as incidence of adverse effect at 75 to 250 mg, po; assay type: organism-based; conditions: in vivo
In short: (§6)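 Safety monitoring of HIV-infected adults given a single oral dose or placebo (randomized, double-blind, six per cohort), followed to day 24 for adverse events, serious adverse events and deaths.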

[19] = system: Human immunodeficiency virus 1; assay: Antiviral activity against HIV1 infected in human assessed as death rate constant of uninfected CD4 cells at 75 mg, po; assay type: functional; in short: as §5
[20] = system: Human immunodeficiency virus 1; assay: Antiviral activity against HIV1 infected in human assessed as inhibition of viral replication at 250 mg, po; assay type: functional, organism-based; in short: as §1
[21] = Apparent oral clearance in HIV1 infected human at 250 mg, po; assay type: ADME, organism-based; conditions: in vivo; in short: as §2
Homo sapiens [22] = assay: Toxicity in HIV1 infected human assessed as mortality at 75 to 250 mg, po; assay type: organism-based; conditions: in vivo; in short: as §6
[23] = Apparent oral clearance in HIV1 infected human at 150 mg, po; assay type: ADME, organism-based; conditions: in vivo; in short: as §2
[24] = Half life in HIV1 infected human at 150 mg, po; assay type: ADME, organism-based; conditions: in vivo; in short: as §2
[25] = system: Human immunodeficiency virus 1; assay: Antiviral activity against HIV1 infected in human assessed as rate at which virus infects CD4 cells at 150 mg, po; assay type: functional; in short: as §1
[26] = system: Human immunodeficiency virus 1; assay: Antiviral activity against HIV1 infected in human assessed as death rate constant of infected CD4 cells at 75 mg, po; assay type: functional; in short: as §5
Homo sapiens [27] = assay: Tlag in HIV1 infected human at 75 mg, po; assay type: ADME, organism-based; conditions: in vivo; in short: as §2
[28] = system: Human immunodeficiency virus 1; assay: Antiviral activity against HIV1 infected in human assessed as logarithmic reduction in HIV RNA copies at 250 mg, po relative to baseline; assay type: functional; in short: as §3
[29] = system: Human immunodeficiency virus 1; assay: Antiviral activity against HIV1 infected in human assessed as clearance rate of virions at 250 mg, po; assay type: functional; in short: as §1
[30] = system: Human immunodeficiency virus 1; assay: Antiviral activity against HIV1 infected in human assessed as inhibition of viral replication at 150 mg, po; assay type: functional, organism-based; in short: as §1
Homo sapiens [31] = assay: Effect of CD4 cell count in HIV1 infected human at 75 mg, po after 10 days; assay type: functional; in short: as §4
[32] = system: Human immunodeficiency virus 1; assay: Antiviral activity against HIV1 infected in human assessed as rate at which virus infects CD4 cells at 75 mg, po; assay type: functional; in short: as §1
[33] = system: Human immunodeficiency virus 1; assay: Antiviral activity against HIV1 infected in human assessed as number of new virions produced by infected CD4 cell at 150 mg, po; assay type: functional; in short: as §1
[34] = system: Human immunodeficiency virus 1; assay: Antiviral activity against HIV1 infected in human assessed as death rate constant of uninfected CD4 cells at 250 mg, po; assay type: functional; in short: as §5
[35] = Apparent oral clearance in HIV1 infected human at 75 mg, po; assay type: ADME, organism-based; conditions: in vivo; in short: as §2
[36] = system: Human immunodeficiency virus 1; assay: Antiviral activity against HIV1 infected in human assessed as maximum rate of viral replication measured as logarithmic viral copies at 150 mg, po; assay type: functional; in short: as §1
[37] = system: Human immunodeficiency virus 1; assay: Antiviral activity against HIV1 infected in human assessed as maximum rate of viral replication measured as logarithmic viral copies at 250 mg, po; assay type: functional; in short: as §1
[38] = system: Human immunodeficiency virus 1; assay: Antiviral activity against HIV1 infected in human assessed as growth/production of uninfected CD4 cells at 250 mg, po; assay type: functional; in short: as §1
[39] = system: Human immunodeficiency virus 1; assay: Antiviral activity against HIV1 infected in human assessed as growth/production of uninfected CD4 cells at 150 mg, po; assay type: functional; in short: as §1
Homo sapiens [40] = assay: Effect of CD4 cell count in HIV1 infected human at 250 mg, po after 10 days; assay type: functional; in short: as §4
[41] = system: Human immunodeficiency virus 1; assay: Antiviral activity against HIV1 infected in human assessed as logarithmic reduction in HIV RNA copies at 150 mg, po relative to baseline; assay type: functional; in short: as §3
Homo sapiens [42] = assay: Distributional clearance in HIV1 infected human at 75 mg, po; assay type: ADME, organism-based; conditions: in vivo; in short: as §2
[43] = Half life in HIV1 infected human at 250 mg, po; assay type: ADME, organism-based; conditions: in vivo; in short: as §2
Plasma = assay: Stability in human plasma; assay type: ADME, cell-free
[44] = system: Human immunodeficiency virus 1; assay: Antiviral activity against HIV1 infected in human assessed as death rate constant of infected CD4 cells at 150 mg, po; assay type: functional; in short: as §5
[45] = system: Human immunodeficiency virus 1; assay: Antiviral activity against HIV1 infected in human assessed as growth/production of uninfected CD4 cells at 75 mg, po; assay type: functional; in short: as §1
Homo sapiens [46] = assay: Tlag in HIV1 infected human at 250 mg, po; assay type: ADME, organism-based; conditions: in vivo; in short: as §2

C=C(C)[C@@H]1CC[C@]2(C(=O)O)CC[C@]3(C)[C@H](CC[C@@H]4[C@@]5(C)CC[C@H](OC(=O)CC(C)(C)C(=O)O)C(C)(C)[C@@H]5CC[C@]43C)[C@@H]12 [BEVIRIMAT]
Activity [1]: 0.008 h⁻¹ | CLd (Homo sapiens [2]): 0.48 L/h | Activity [3]: 0.071 h⁻¹ | Tlag (Homo sapiens [4]): 0.2 h | Activity [5]: -0.14 mL⁻¹ | inhibition at 0.0378 µM [6]: 90% | Activity (Homo sapiens [7]): 121 | Activity [8]: 80.2 | Activity [9]: 137.8 | Activity [10]: 0.0012 h⁻¹ | half-life [11]: 63.9 h | Activity [12]: 0.0349 h⁻¹ | Activity [13]: 0.007 h⁻¹ | CLd (Homo sapiens [14]): 0.45 L/h | Activity [15]: 5.13 mL⁻¹ | half-life [16]: 55 h | EC50 [17]: 1.19 ng/mL (≈ 2.03 nM) | Activity (Homo sapiens [18]): Non-toxic | Activity [19]: 0.0031 h⁻¹ | EC50 [20]: 0.55 ng/mL (≈ 0.94 nM) | CL/F [21]: 2.83 mL/min | Activity (Homo sapiens [22]): Non-toxic | CL/F [23]: 2.67 mL/min | half-life [24]: 55.1 h | Activity [25]: 0.028 h⁻¹ | Activity [26]: 0.013 h⁻¹ | Tlag (Homo sapiens [27]): 0.18 h | Activity [28]: -0.46 mL⁻¹ | Activity [29]: 0.024 h⁻¹ | EC50 [30]: 0.35 ng/mL (≈ 0.598 nM) | Activity (Homo sapiens [31]): -15 | Activity [32]: 0.14 h⁻¹ | Activity [33]: 126 | Activity [34]: 0.0016 h⁻¹ | CL/F [35]: 2.83 mL/min | Activity [36]: 4.59 mL⁻¹ | Activity [37]: 4.46 mL⁻¹ | Activity [38]: 1856.6 mL/h | Activity [39]: 1340 mL/h | Activity (Homo sapiens [40]): 104 | Activity [41]: -0.47 mL⁻¹ | CLd (Homo sapiens [42]): 0.48 L/h | half-life [43]: 62.1 h | Stability (Plasma): 95 days | Activity [44]: 0.017 h⁻¹ | Activity [45]: 320.7 mL/h | Tlag (Homo sapiens [46]): 0.15 h
